Positions of bridges follow the written chain, without caps; N, C: chain ends. Non-standard residues stand in square brackets, D forms with d. Residues, ends and D or L forms follow the SMILES beside them. 1Nal = N[C@@H](Cc1cccc2ccccc12)C(=O)O
Experiments:
[1] = target: Sodium channel protein type 9 subunit alpha (Homo sapiens, UniProt Q15858); test: Inhibition of human Nav1.7 expressed in HEK293 cells assessed as inward peak current by ion-works quattro patch clamp electrophysiology method; assay type: cell-based
Sodium channel protein type 9 subunit alpha, sequence (Q15858 whole entry): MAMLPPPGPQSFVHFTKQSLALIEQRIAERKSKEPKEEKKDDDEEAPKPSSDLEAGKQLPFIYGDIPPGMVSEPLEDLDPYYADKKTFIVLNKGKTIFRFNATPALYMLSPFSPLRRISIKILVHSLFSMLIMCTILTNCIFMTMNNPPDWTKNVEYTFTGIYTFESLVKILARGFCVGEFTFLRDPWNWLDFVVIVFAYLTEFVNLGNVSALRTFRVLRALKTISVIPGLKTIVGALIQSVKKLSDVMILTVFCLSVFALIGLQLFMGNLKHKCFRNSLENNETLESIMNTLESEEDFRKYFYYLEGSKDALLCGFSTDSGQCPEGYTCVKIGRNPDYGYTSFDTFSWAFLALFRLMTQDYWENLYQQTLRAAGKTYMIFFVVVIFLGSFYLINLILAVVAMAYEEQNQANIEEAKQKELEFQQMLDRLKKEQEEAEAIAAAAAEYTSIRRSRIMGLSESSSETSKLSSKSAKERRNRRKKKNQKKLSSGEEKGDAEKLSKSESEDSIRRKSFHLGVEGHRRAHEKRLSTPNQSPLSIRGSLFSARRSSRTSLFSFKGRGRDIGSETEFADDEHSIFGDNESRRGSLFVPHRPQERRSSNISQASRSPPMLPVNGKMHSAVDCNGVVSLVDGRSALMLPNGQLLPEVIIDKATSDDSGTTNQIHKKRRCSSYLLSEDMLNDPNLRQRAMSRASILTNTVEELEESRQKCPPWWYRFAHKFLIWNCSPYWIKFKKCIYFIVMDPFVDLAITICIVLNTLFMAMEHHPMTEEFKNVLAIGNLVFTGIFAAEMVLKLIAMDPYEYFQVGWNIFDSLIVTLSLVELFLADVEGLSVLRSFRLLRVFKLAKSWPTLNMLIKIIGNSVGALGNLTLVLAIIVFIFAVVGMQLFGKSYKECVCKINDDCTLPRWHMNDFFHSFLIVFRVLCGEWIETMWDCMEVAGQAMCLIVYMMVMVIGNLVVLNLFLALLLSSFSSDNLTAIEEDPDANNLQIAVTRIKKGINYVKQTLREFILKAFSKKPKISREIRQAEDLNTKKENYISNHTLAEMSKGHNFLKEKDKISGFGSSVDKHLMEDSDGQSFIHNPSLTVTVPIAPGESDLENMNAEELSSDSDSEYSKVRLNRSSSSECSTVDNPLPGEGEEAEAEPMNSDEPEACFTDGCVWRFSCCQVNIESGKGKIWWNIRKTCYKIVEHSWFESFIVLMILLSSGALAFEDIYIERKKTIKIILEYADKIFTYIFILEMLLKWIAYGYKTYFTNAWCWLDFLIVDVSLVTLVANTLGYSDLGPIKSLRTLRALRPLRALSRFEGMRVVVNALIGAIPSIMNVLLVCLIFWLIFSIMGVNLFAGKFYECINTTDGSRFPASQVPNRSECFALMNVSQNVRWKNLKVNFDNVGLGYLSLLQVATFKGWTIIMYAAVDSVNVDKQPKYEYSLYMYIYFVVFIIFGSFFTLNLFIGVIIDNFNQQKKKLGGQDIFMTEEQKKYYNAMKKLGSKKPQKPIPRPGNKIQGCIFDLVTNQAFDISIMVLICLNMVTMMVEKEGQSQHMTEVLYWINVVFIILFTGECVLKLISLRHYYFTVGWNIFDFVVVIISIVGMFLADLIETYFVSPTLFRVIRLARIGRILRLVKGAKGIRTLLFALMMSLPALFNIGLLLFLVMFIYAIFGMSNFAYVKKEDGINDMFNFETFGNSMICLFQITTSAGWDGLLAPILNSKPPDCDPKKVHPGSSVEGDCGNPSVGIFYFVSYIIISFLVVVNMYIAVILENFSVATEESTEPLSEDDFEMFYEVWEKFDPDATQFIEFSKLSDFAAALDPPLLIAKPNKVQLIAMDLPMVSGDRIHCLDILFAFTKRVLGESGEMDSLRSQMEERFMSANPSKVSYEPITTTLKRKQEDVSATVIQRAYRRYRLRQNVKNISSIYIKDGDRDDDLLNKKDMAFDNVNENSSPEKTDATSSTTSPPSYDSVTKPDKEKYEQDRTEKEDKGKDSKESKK

[2] = target: Sodium channel protein type 5 subunit alpha (Homo sapiens, UniProt Q14524); test: Inhibition of human Nav1.5 expressed in HEK293 cells assessed as inward peak current by ion-works quattro patch clamp electrophysiology method; assay type: cell-based
Sodium channel protein type 5 subunit alpha, sequence (Q14524 whole entry): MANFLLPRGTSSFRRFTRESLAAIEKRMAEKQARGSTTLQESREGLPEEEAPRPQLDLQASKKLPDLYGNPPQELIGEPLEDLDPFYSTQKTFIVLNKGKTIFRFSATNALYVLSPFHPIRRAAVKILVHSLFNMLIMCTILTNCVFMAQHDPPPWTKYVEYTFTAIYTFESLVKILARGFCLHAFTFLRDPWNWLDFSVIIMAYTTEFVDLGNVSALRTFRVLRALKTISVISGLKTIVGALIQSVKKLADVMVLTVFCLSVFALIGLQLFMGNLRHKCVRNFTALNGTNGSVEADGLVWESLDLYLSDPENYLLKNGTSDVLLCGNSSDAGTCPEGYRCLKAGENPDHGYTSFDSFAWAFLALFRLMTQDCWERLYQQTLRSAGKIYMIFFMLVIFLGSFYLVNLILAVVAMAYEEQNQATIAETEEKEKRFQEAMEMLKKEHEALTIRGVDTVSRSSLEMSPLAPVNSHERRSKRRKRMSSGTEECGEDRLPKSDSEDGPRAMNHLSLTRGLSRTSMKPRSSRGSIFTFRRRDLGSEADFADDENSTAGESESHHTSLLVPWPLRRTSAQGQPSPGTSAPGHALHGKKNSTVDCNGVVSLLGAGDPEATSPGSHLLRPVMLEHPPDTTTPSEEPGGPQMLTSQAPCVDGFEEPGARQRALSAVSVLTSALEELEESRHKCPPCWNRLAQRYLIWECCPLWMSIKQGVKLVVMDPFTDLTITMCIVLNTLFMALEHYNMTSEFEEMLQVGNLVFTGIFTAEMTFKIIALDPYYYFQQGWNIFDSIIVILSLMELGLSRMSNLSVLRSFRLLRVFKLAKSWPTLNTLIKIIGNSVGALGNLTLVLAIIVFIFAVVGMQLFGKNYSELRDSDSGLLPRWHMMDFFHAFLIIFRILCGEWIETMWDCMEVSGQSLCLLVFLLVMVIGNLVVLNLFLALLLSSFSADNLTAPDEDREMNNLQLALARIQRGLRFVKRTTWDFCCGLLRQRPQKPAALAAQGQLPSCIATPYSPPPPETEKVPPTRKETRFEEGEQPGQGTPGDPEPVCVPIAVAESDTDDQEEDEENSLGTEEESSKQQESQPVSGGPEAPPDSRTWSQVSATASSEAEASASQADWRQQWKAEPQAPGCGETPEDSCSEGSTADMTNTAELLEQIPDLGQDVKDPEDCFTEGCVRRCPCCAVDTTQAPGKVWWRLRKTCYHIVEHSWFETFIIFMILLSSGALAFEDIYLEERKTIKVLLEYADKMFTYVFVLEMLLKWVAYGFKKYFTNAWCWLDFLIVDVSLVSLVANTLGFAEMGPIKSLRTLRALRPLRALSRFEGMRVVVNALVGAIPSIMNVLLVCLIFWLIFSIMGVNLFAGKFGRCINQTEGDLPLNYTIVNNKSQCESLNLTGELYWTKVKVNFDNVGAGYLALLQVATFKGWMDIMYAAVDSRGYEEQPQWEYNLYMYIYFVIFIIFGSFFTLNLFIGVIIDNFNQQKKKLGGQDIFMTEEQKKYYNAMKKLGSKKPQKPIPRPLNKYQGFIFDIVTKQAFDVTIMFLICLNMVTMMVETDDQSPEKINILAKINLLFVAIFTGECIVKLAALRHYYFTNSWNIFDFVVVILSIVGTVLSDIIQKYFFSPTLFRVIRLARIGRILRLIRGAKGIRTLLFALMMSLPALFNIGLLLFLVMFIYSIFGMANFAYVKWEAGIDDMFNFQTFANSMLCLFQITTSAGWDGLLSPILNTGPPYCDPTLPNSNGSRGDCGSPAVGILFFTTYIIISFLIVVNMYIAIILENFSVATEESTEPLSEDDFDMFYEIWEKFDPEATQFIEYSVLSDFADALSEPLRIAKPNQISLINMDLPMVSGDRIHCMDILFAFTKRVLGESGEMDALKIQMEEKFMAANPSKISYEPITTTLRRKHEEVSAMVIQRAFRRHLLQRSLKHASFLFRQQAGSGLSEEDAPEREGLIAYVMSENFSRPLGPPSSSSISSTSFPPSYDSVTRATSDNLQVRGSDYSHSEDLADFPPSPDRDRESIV
Summary of the method: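 Stable HEK293 line expressing human NaV1.5, recorded by population patch clamp on the IonWorks Quattro.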

Structure (SMILES)	IC50 [1]	IC50 [2]
CC[C@H](C)[C@@H]1NC(=O)[C@@H]2CSSC[C@@H]3NC(=O)[C@H](C(C)C)NC(=O)[C@H](CC(C)C)NC(=O)[C@H](CC(N)=O)NC(=O)[C@@H]4CCCN4C(=O)[C@H](CCCNC(=N)N)NC(=O)[C@H](CSSC[C@H](NC(=O)[C@H](CC(=O)O)NC(=O)[C@@H](N)Cc4c[nH]c5ccccc45)C(=O)N[C@@H](CC(C)C)C(=O)NCC(=O)N[C@@H](Cc4ccccc4)C(=O)N[C@@H](CCSC)C(=O)N[C@@H](CCCNC(=N)N)C(=O)N[C@@H](CCCCN)C(=O)N2)NC(=O)[C@H](CSSC[C@@H](C(=O)N[C@@H](CCCCN)C(=O)N[C@@H](Cc2ccc(O)cc2)C(=O)N[C@H](C(=O)N[C@@H](Cc2ccccc2)C(N)=O)C(C)C)NC(=O)[C@H](Cc2c[nH]c4ccccc24)NC(=O)[C@H](CCCCN)NC(=O)[C@H](Cc2cnc[nH]2)NC(=O)[C@H]([C@@H](C)O)NC(=O)[C@H](CCCNC(=N)N)NC(=O)[C@H](CO)NC3=O)NC(=O)[C@H](CCCCN)NC(=O)[C@H](CC(=O)O)NC(=O)[C@H](CC(N)=O)NC(=O)[C@H](CC(=O)O)NC(=O)[C@@H]2CCCN2C1=O	200 nM	> 5000 nM
CC[C@H](C)[C@@H]1NC(=O)[C@@H]2CSSC[C@@H]3NC(=O)[C@H](C(C)C)NC(=O)[C@H](CC(C)C)NC(=O)[C@H](CC(N)=O)NC(=O)[C@@H]4CCCN4C(=O)[C@H](CCCNC(=N)N)NC(=O)[C@H](CSSC[C@H](NC(=O)[C@@H](N)CC(=O)O)C(=O)N[C@@H](CC(C)C)C(=O)NCC(=O)N[C@@H](Cc4ccccc4)C(=O)N[C@@H](CCSC)C(=O)N[C@@H](CCCNC(=N)N)C(=O)N[C@@H](CCCCN)C(=O)N2)NC(=O)[C@H](CSSC[C@@H](C(=O)N[C@@H](CCCCN)C(=O)N[C@@H](Cc2ccc(O)cc2)C(=O)N[C@H](C(=O)N[C@@H](Cc2ccccc2)C(N)=O)C(C)C)NC(=O)[C@H](Cc2c[nH]c4ccccc24)NC(=O)[C@H](CCCCN)NC(=O)[C@H](Cc2cccc4ccccc24)NC(=O)[C@H]([C@@H](C)O)NC(=O)[C@H](CCCNC(=N)N)NC(=O)[C@H](CO)NC3=O)NC(=O)[C@H](CCCCN)NC(=O)[C@H](CC(=O)O)NC(=O)[C@H](CC(N)=O)NC(=O)[C@H](CC(=O)O)NC(=O)[C@@H]2CCCN2C1=O (H-DCLGFMRKCIPDNDKCCRPNLVCSRT[1Nal]KWCKYVF-NH2; disulfide 2-17, 9-23, 16-30)	250 nM	900 nM
CSCC[C@@H]1NC(=O)[C@H](Cc2ccccc2)NC(=O)CNC(=O)[C@H](CC(C)C)NC(=O)[C@@H](NC(=O)[C@@H](N)CC(=O)O)CSSC[C@@H]2NC(=O)[C@@H]3CSSC[C@@H](C(=O)N[C@@H](CCCCN)C(=O)N[C@@H](Cc4ccc(O)cc4)C(=O)N[C@H](C(=O)N[C@@H](Cc4ccccc4)C(N)=O)C(C)C)NC(=O)[C@H](Cc4c[nH]c5ccccc45)NC(=O)[C@H](CCCCN)NC(=O)[C@H](Cc4cnc[nH]4)NC(=O)[C@H]([C@@H](C)O)NC(=O)[C@H](CCCNC(=N)N)NC(=O)[C@H](CO)NC(=O)[C@H](CSSC[C@H](NC(=O)[C@H](CCCCN)NC(=O)[C@H](CCCNC(=N)N)NC1=O)C(=O)N[C@@H](CCCNC(=N)N)C(=O)N1CCC[C@H]1C(=O)N[C@@H](CC(=O)O)C(=O)N[C@@H](CC(N)=O)C(=O)N[C@@H](CC(=O)O)C(=O)N[C@@H](CCCCN)C(=O)N3)NC(=O)[C@H](C(C)C)NC(=O)[C@H](CC(C)C)NC(=O)[C@H](CC(N)=O)NC(=O)[C@@H]1CCCN1C(=O)[C@H](CCCNC(=N)N)NC2=O (H-DCLGFMRKCRPDNDKCCRPNLVCSRTHKWCKYVF-NH2; disulfide 2-17, 9-23, 16-30)	170 nM	> 5000 nM
CC[C@H](C)[C@@H]1NC(=O)[C@@H]2CSSC[C@@H]3NC(=O)[C@H](C(C)C)NC(=O)[C@H](CC(C)C)NC(=O)[C@H](CC(N)=O)NC(=O)[C@@H]4CCCN4C(=O)[C@H](CCCNC(=N)N)NC(=O)[C@H](CSSC[C@H](NC(=O)[C@@H](N)CC(=O)O)C(=O)N[C@@H](CC(C)C)C(=O)NCC(=O)N[C@@H](Cc4ccccc4)C(=O)N[C@@H](CCSC)C(=O)N[C@@H](CCCNC(=N)N)C(=O)N[C@@H](CCCCN)C(=O)N2)NC(=O)[C@H](CSSC[C@@H](C(=O)N[C@@H](CCCCN)C(=O)N[C@@H](Cc2ccc(O)cc2)C(=O)N[C@H](C(=O)N[C@@H](Cc2ccccc2)C(N)=O)C(C)C)NC(=O)[C@H](Cc2c[nH]c4ccccc24)NC(=O)[C@H](CCCCN)NC(=O)[C@H](Cc2cnc[nH]2)NC(=O)[C@H]([C@@H](C)O)NC(=O)[C@H](CCCNC(=N)N)NC(=O)[C@H](CO)NC3=O)NC(=O)[C@H](CCCCN)NC(=O)[C@H](CC(=O)O)NC(=O)[C@H](CCCNC(=N)N)NC(=O)[C@H](CC(=O)O)NC(=O)[C@@H]2CCCN2C1=O (H-DCLGFMRKCIPDRDKCCRPNLVCSRTHKWCKYVF-NH2; disulfide 2-17, 9-23, 16-30)	140 nM	> 5000 nM
CC[C@H](C)[C@@H]1NC(=O)[C@@H]2CSSC[C@@H]3NC(=O)[C@H](C(C)C)NC(=O)[C@H](CC(C)C)NC(=O)[C@H](CC(N)=O)NC(=O)[C@@H]4CCCN4C(=O)[C@H](CCCNC(=N)N)NC(=O)[C@H](CSSC[C@H](NC(=O)[C@H](CC(=O)O)NC(=O)[C@@H](N)CCC(=O)O)C(=O)N[C@@H](CC(C)C)C(=O)NCC(=O)N[C@@H](Cc4ccccc4)C(=O)N[C@@H](CCSC)C(=O)N[C@@H](CCCNC(=N)N)C(=O)N[C@@H](CCCCN)C(=O)N2)NC(=O)[C@H](CSSC[C@@H](C(=O)N[C@@H](CCCCN)C(=O)N[C@@H](Cc2ccc(O)cc2)C(=O)N[C@H](C(=O)N[C@@H](Cc2ccccc2)C(N)=O)C(C)C)NC(=O)[C@H](Cc2c[nH]c4ccccc24)NC(=O)[C@H](CCCCN)NC(=O)[C@H](Cc2cnc[nH]2)NC(=O)[C@H]([C@@H](C)O)NC(=O)[C@H](CCCNC(=N)N)NC(=O)[C@H](CO)NC3=O)NC(=O)[C@H](CCCCN)NC(=O)[C@H](CC(=O)O)NC(=O)[C@H](CC(N)=O)NC(=O)[C@H](CC(=O)O)NC(=O)[C@@H]2CCCN2C1=O	270 nM	> 5000 nM
CSCC[C@@H]1NC(=O)[C@H](Cc2ccccc2)NC(=O)CNC(=O)[C@H](CC(C)C)NC(=O)[C@@H](NC(=O)[C@@H](N)CC(=O)O)CSSC[C@@H]2NC(=O)[C@@H]3CSSC[C@@H](C(=O)N[C@@H](CCCCN)C(=O)N[C@@H](Cc4ccc(O)cc4)C(=O)N[C@H](C(=O)N[C@@H](Cc4ccccc4)C(N)=O)C(C)C)NC(=O)[C@H](Cc4c[nH]c5ccccc45)NC(=O)[C@H](CCCCN)NC(=O)[C@H](Cc4cnc[nH]4)NC(=O)[C@H]([C@@H](C)O)NC(=O)[C@H](CCCNC(=N)N)NC(=O)[C@H](CO)NC(=O)[C@H](CSSC[C@H](NC(=O)[C@H](CCCCN)NC(=O)[C@H](CCCNC(=N)N)NC1=O)C(=O)N[C@@H](CCCCN)C(=O)N1CCC[C@H]1C(=O)N[C@@H](CC(=O)O)C(=O)N[C@@H](CC(N)=O)C(=O)N[C@@H](CC(=O)O)C(=O)N[C@@H](CCCCN)C(=O)N3)NC(=O)[C@H](C(C)C)NC(=O)[C@H](CC(C)C)NC(=O)[C@H](CC(N)=O)NC(=O)[C@@H]1CCCN1C(=O)[C@H](CCCNC(=N)N)NC2=O (H-DCLGFMRKCKPDNDKCCRPNLVCSRTHKWCKYVF-NH2; disulfide 2-17, 9-23, 16-30)	230 nM	> 5000 nM
CC[C@H](C)[C@@H]1NC(=O)[C@@H]2CSSC[C@@H]3NC(=O)[C@H](C(C)C)NC(=O)[C@H](CC(C)C)NC(=O)[C@H](CC(N)=O)NC(=O)[C@@H]4CCCN4C(=O)[C@H](CCCNC(=N)N)NC(=O)[C@H](CSSC[C@H](NC(=O)[C@@H](N)CC(=O)O)C(=O)N[C@@H](CC(C)C)C(=O)NCC(=O)N[C@@H](Cc4ccccc4)C(=O)N[C@@H](CCSC)C(=O)N[C@@H](CCCNC(=N)N)C(=O)N[C@@H](CCCCN)C(=O)N2)NC(=O)[C@H](CSSC[C@@H](C(=O)N[C@@H](CCCCN)C(=O)N[C@@H](Cc2ccc(O)cc2)C(=O)N[C@H](C(=O)N[C@@H](Cc2ccccc2)C(N)=O)C(C)C)NC(=O)[C@H](Cc2c[nH]c4ccccc24)NC(=O)[C@H](CCCCN)NC(=O)[C@H](Cc2cnc[nH]2)NC(=O)[C@H]([C@@H](C)O)NC(=O)[C@H](CCCNC(=N)N)NC(=O)[C@H](CCC(=O)O)NC3=O)NC(=O)[C@H](CCCCN)NC(=O)[C@H](CC(=O)O)NC(=O)[C@H](CC(N)=O)NC(=O)[C@H](CC(=O)O)NC(=O)[C@@H]2CCCN2C1=O (H-DCLGFMRKCIPDNDKCCRPNLVCERTHKWCKYVF-NH2; disulfide 2-17, 9-23, 16-30)	> 5000 nM	> 5000 nM
CC[C@H](C)[C@@H]1NC(=O)[C@@H]2CSSC[C@@H]3NC(=O)[C@H](C(C)C)NC(=O)[C@H](CC(C)C)NC(=O)[C@H](CC(N)=O)NC(=O)[C@@H]4CCCN4C(=O)[C@H](CCCNC(=N)N)NC(=O)[C@H](CSSC[C@H](NC(=O)[C@@H](N)CC(=O)O)C(=O)N[C@@H](CC(C)C)C(=O)NCC(=O)N[C@@H](Cc4ccccc4)C(=O)N[C@@H](CCSC)C(=O)N[C@@H](CCCNC(=N)N)C(=O)N[C@@H](CCCCN)C(=O)N2)NC(=O)[C@H](CSSC[C@@H](C(=O)N[C@@H](CCCCN)C(=O)N[C@@H](Cc2ccc(O)cc2)C(=O)N[C@H](C(=O)N[C@@H](CCCNC(=N)N)C(N)=O)C(C)C)NC(=O)[C@H](Cc2c[nH]c4ccccc24)NC(=O)[C@H](CCCCN)NC(=O)[C@H](Cc2cnc[nH]2)NC(=O)[C@H]([C@@H](C)O)NC(=O)[C@H](CCCNC(=N)N)NC(=O)[C@H](CO)NC3=O)NC(=O)[C@H](CCCCN)NC(=O)[C@H](CC(=O)O)NC(=O)[C@H](CC(N)=O)NC(=O)[C@H](CC(=O)O)NC(=O)[C@@H]2CCCN2C1=O (H-DCLGFMRKCIPDNDKCCRPNLVCSRTHKWCKYVR-NH2; disulfide 2-17, 9-23, 16-30)	2350 nM	> 5000 nM

— ChEMBL document CHEMBL3797186, “Single Residue Substitutions That Confer Voltage-Gated Sodium Ion Channel Subtype Selectivity in the NaV1.7 Inhibitory Peptide GpTx-1” (J Med Chem, 2016)
